# Bioassay records from PubChem.
# Candida biofilm: kills Candida albicans biofilms; C. albicans biofilm + clotrimazole, Alamar Blue; inhibition, % at 6 µM; 85,000 tested, 0.14% active;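 active = inhibition above 20%; inactive = inhibition below 20%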;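 also: preformed 24 hr biofilms exposed to compound for 48 hr; 0% = biofilm without compound and 100% = blank killed by clotrimazole plus chlorhexidine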
# PTEN del growth: growth suppressors of cells with PTEN tumor suppressor deletion. viability, % at 10 µM. AID 827. 140,000 tested, 1.2% active. HCT116 PTEN-null viability, CellTiter-Glo, 60 h; active compounds read low;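 active = viability at or below a set limit, 4 SD under the median of all tested compounds, cut at about 3.7% in these data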;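 also: PTEN knockout HCT116 line with beta catenin targeted HCT116 as companion control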
# HUVEC inhibit: human endothelial cell proliferation inhibition; HUVEC proliferation, CellTiter-Glo luminescence, 72 h; active compounds read low; viability, % at 10 µM (by protocol); 86,000 tested, 1.1% active; AID 648;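 active = viability at or below 30%; inactive = viability above 30%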;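 also: 100% = median luminescence of DMSO-only cell control wells on each plate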
# Lung fibro prol: blocks proliferation of human lung fibroblasts; AID 719; viability, % at 10 µM; 85,000 tested, 1.1% active; LL 47 human lung fibroblast viability, ATP luminescence; active compounds read low;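 active = viability at or below 50% in the single dose screen; inactive = viability above 50%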;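 also: compound exposure lasted 72 h before the ATP readout; 100% = median luminescence of untreated cell-only wells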
#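 Test system: LL 47 human lung fibroblasts / Incubation: 72 h compound exposure at 37 °C after overnight plating / Technique: luminescent ATP detection, CellTiter-Glo / Compound dosing: 0.1% DMSO in all compound wells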
# bCat KO growth: beta-catenin-lacking colon tumor cell growth suppression; 140,000 tested, 1.5% active; viability, % at 10 µM; HCT116 beta-catenin knockout viability, CellTiter-Glo, 60 h; active compounds read low;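 active = viability at or under a set limit, the compound median less 4 SD, cut at about 6% in these data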;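 also: 0% = Hyamine 1622 control at 20 µM and 100% = untreated cell control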
# H69AR inhibit: blocks growth of human H69AR lung tumor cells. H69AR lung tumor viability, ATP luminescence, 72 h; active compounds read low. 85,000 tested, 6% active. AID 598. viability, % at 10 µM;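 active = viability at or below 40%; inactive = viability above 40%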;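 also: multidrug resistant small cell line overexpressing MRP-1 efflux transporter; 100% = mean luminescence of untreated control wells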
# * marks the source's active call; other numbers are inactive results; . = no result shown. The sample as a whole holds a higher share of hits than the screen did.
SMILES,Candida biofilm,PTEN del growth,HUVEC inhibit,Lung fibro prol,bCat KO growth,H69AR inhibit
COC(=O)c1cc(=O)n(CCc2ccc(OC)cc2)c(=Nc2ccc(F)c(Cl)c2)s1,9,7,22*,62,7,1.7*
COc1cc(C(=O)Nc2nccs2)ccc1OCc1c(C)noc1C,3,83,97,99,90,84
CCOc1ccccc1-c1cc(-c2ccc(OC)cc2)nc2c1c(=O)n(C)c(=O)n2C,4,.,84,94,.,21*
O=C(NC1CCCCC1)C(c1cccnc1)N(C(=O)CCl)c1ccccc1Cl (stereo not given),.,12,.,.,15,.
Cc1cc(C)c(NC(=O)CN2CCN3CCCC3C2)c(C)c1 (stereo not given),.,106,.,.,99,.
CCOC(=O)C1=C(C)NC(=S)NC1/C=C/c1ccccc1 (stereo not given),.,57,.,.,46,.
COc1cc(C)nc(N2CCCC(C(=O)Nc3cccc(Cl)c3Cl)C2)n1 (stereo not given),8,82,60,70,99,11*
COc1ccccc1N1CCN(C(=O)c2c(-c3ccccc3Cl)noc2C)CC1,2,50,82,95,64,19*
FC(F)(F)COc1nc(N2CCOCC2)nc(N(c2ccccc2)c2ccccc2)n1,2,62,92,94,63,40*
Cc1cc(C)n(CC(=O)N/N=C/c2ccccn2)n1,.,95,.,.,90,.
Cc1cccc(N(C)c2cc(C)nc3nc(C)nn23)c1,0,76,102,95,72,23*
Cc1nc2oc3c(NCC4CCCO4)ncnc3c2c2c1COC(C)(C)C2 (stereo not given),.,95,.,.,80,.
CS(=O)(=O)N(Cc1ccccc1)c1ccc(C(=O)NC2CCCCC2O)cc1 (stereo not given),6,93,99,98,95,101
COc1ccc(C(NC(C)=O)c2ccc3cccnc3c2O)c(OC)c1 (stereo not given),4,2.5*,2.4*,15*,3.7*,0.9*
N#CC1=C(c2ccccc2)/C(=C/c2ccccc2)OC1=O,3,8,28*,5.4*,14,4.0*
CCOc1ccc2nc(C)cc(Nc3ccc4c(c3)OCCO4)c2c1,.,0.8*,.,.,0.7*,.
CCC(CC)C1=NN2C(=N)/C(=C\c3cc(C)n(-c4cccc(C)c4)c3C)C(=O)N=C2S1,.,95,.,.,98,.
Cn1cnnc1SCC(=O)NNC(=O)c1ccc(Cl)cc1,.,93,.,.,96,.
CSc1nc(N)nc(SCC(=O)Nc2ccc(Cl)cc2)c1C#N,.,77,.,.,89,.
Cc1c(Cl)cnc(NC(=O)COC(=O)c2cccc(S(=O)(=O)N3c4ccccc4CC3C)c2)c1Cl (stereo not given),.,88,.,.,86,.
COc1ccc(N(C(=O)CCl)C(C(=O)NC2CCCCC2)c2cccnc2)cc1 (stereo not given),.,2.5*,.,.,2.8*,.
O=c1c2c3c(sc2n2c(=S)[nH]nc2n1Cc1ccccc1)CN(Cc1ccccc1)CC3,1,.,84,97,.,82
O=C(CCC1CCCCC1)NNC(=O)NC12CC3CC(CC(C3)C1)C2,.,101,.,.,93,.
CC1Cc2ccccc2N1C(=O)C1CCCN(S(=O)(=O)c2cccc3cccnc23)C1 (stereo not given),8,63,80,82,60,37*
FC(F)Sc1ccc(NC(=S)NCC2CCCCC2)cc1,9,6,43,83,12,5.1*
SMILES,Candida biofilm,PTEN del growth,HUVEC inhibit,Lung fibro prol,bCat KO growth,H69AR inhibit
O=C(Nc1ccc2nc(-c3ccco3)[nH]c2c1)c1cccs1,1,78,94,91,87,40*
COc1ccccc1Nc1nnc(SCc2cc(=O)n3cc(C)ccc3n2)s1,.,80,.,.,83,.
O=C1/C(=C/c2cccc([N+](=O)[O-])c2)CCc2ccccc21,.,2.0*,.,.,3.2*,.
COc1ccc(N(C(=O)CCl)C(C)(C(=O)Nc2c(C)cccc2C)c2ccccn2)cc1 (stereo not given),.,83,.,.,81,.
CCSc1nnc(-c2ccccc2N=Cc2c(C)[nH]n(-c3ccccc3)c2=O)c(=O)[nH]1,.,98,.,.,85,.
CN(C)c1ccc(/C=[N+](\[O-])C(C)(C)/C=N/O)cc1,5,95,97,.,89,30*
O=c1c2ccccc2sn1-c1cc(S(=O)(=O)N2CCOCC2)ccc1N1CCOCC1,.,39,.,.,92,.
Cc1nnc(NC(=O)Cn2cnc3c2c(=O)n(C)c(=O)n3C)s1,8,98,100,98,84,94
COc1ccc(/C=C(\C#N)C(=O)OCC(=O)Nc2ccc(C(C)(C)C)cc2)cc1,.,85,.,.,88,.
CCOc1ccccc1-c1nc(C(N)=O)c2[nH]c(=O)n(-c3cccc(C)c3)c2n1,-6,66,91,94,75,33*
CCOC(=O)c1cc2sccc2n1CC(=O)O,0,104,103,103,100,90
COc1cccc(NC(=O)C(=O)N/N=C/c2cc(C)n(-c3ccc(Cl)c(Cl)c3)c2C)c1,.,52,.,.,48,.
CS(=O)(=O)N(CC(=O)Nc1ccccc1C(=O)NCc1ccco1)c1ccc2c(c1)OCCO2,-1,31,83,86,29,26*
CC(=O)Oc1cccc(/C=c2\sc3nc(-c4ccco4)nn3c2=O)c1,3,93,73,93,79,11*
O=C(CSc1ccccc1[N+](=O)[O-])NC1CCS(=O)(=O)C1 (stereo not given),.,92,.,.,88,.
CCOC(=O)N1CCN(C(=O)/C(=C/c2ccc(Br)cc2)NC(=O)c2ccc(OC)cc2)CC1,.,103,.,.,101,.
Oc1ccc2ccccc2c1CN1CCN(c2ccccc2)CC1,7,100,86,99,96,99
Cc1cccc2c1N(CCCOc1ccc(C(C)(C)C)cc1)C(=O)C2=O,6,86,1.6*,91,87,0.8*
Cc1noc(C)c1COC(=O)CCCc1c[nH]c2ccccc12,8,99,89,101,93,80
CC(=O)CCN1CCOCC1,10,.,96,90,103,29*
CCOC(=O)c1c(-c2ccc(OC)cc2)csc1/N=C/C1=C(O)CCCC1=O,.,102,.,.,93,.
C=CCn1c(C)nc2c(c1=O)c1nc3ccccc3nc1n2-c1ccc(C)cc1,6,.,109,101,.,98
COc1cccc(/C=N/NC(=O)c2c(-c3ccccc3)noc2C)c1O,.,7,.,.,5.8*,.
COC(=O)c1nn2c(C(F)(F)F)cc(-c3ccc(Br)o3)nc2c1Br,4,.,93,58,.,33*
CCOC(=O)c1c(C)sc2c1N(C(=O)CCl)c1cc(Cl)ccc1S2,6,2.2*,17*,2.6*,2.3*,0.7*
